Compounds with a hit are over-represented: about 1.4% of the library has one in this group of screens.
DYRK1A inh – inhibitors of rat Dyrk1A kinase. Q63470. ADP-Glo luminescence, NFATc1 peptide. inhibition, % at 12.5 µM. 310,000 compounds, 0.43% hits; in the data active = inhibition above about 50%
CAL PDZ FP-1 – blocks peptide binding to the human CAL PDZ domain; Q9HD26; AID 602252; purified CAL PDZ, TMR-peptide fluorescence polarization, 1 h; 300,000 compounds, 0.92% hits; inhibition, % at 24.9 µM;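 active = mean inhibition of at least 30% with at least half of replicates also reaching 30%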
CAL PDZ FP-2 – blocks peptide binding to human CAL PDZ domain | Q9HD26 | AID 504414 | purified CAL PDZ, TMR-peptide fluorescence polarization, 1 h | inhibition, % at 20 µM | 330,000 compounds, 0.02% hits;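 active = highest replicate inhibition of at least 40%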
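Assay system – tagged CAL PDZ protein CerCALP, purified · Timing – 1 h at RT · Compound – single point, 20 µM · Measured by – fluorescence polarization from S- and P-plane intensities, G-factor corrected · Evaluation – inhibition from polarization loss · Probe or stimulus – TMR reporter peptide T*-PRC34 · Buffer or medium – pH 7.4 phosphate-saline buffer, reducing agent, detergent, IgG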
ARNT-TACC3 inh – disruptors of human ARNT/TACC3 interaction; AlphaScreen His-ARNT PAS-B/GST-TACC3 binding, luminescence; TACC3 fragment carries E629A point mutation; inhibition, % at 9.99 µM; 390,000 compounds, 0.66% hits;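 active = mean inhibition of replicates at least 50% and at least half of replicates each reaching 50%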
A number is an active result; 0 = inactive; - = not tested or not shown; + = active, no number; ! = not confirmed by another sample.

SMILES	DYRK1A inh	CAL PDZ FP-1	CAL PDZ FP-2	ARNT-TACC3 inh
CN1C(=O)c2cc(NC(=O)c3cccs3)ccc2OC[C@H]2O[C@H](CC(=O)N3CCCCC3)CC[C@H]21	-	-	-	0
CCCC(=O)Nc1ccc2c(c1)C(=O)N(C)[C@H]1CC[C@@H](CC(=O)O)O[C@H]1CO2	-	-	-	0
O=C(C[C@@H]1CC[C@H](NC(=O)Nc2ccccc2)[C@H](CO)O1)NCc1ccccn1	-	-	-	0
CC(C)NC(=O)N(C)C[C@H]1OCCCC[C@H](C)Oc2ccc(NS(=O)(=O)c3ccccc3)cc2C(=O)N([C@@H](C)CO)C[C@@H]1C	-	-	-	0
CCN1/C(=C2\OC(=S)N(C)C2=O)C=Cc2ccccc21	0	-	0	0
C=C(C)Cn1c(Sc2nc3ccccc3[nH]2)nc2c1c(=O)[nH]c(=O)n2C	0	35	0	0
Cc1ccc(Sc2ncnc(N)c2[N+](=O)[O-])cc1	0	0	0	0
CC1CCCC(NC(=O)C2CCN(S(=O)(=O)c3cnc[nH]3)CC2)C1C (configuration not stated)	0	64	0	0
Cn1nc([N+](=O)[O-])nc1Sc1cccc2cccnc12	0	0	0	63
CCOc1cc(CNCc2ccccc2)ccc1OCC(=O)NC1CCCCC1	0	0	0	-
O=C(Nc1nnc(-c2cccnc2)o1)c1cccc(Cl)c1	0	0	0	52
O=C(C[C@H]1CC[C@H]2[C@@H](COC[C@H](O)CN2Cc2ccc(Cl)cc2)O1)NCc1ccccc1Cl	-	-	-	0
COc1cccc(-c2nn(-c3ccc(C)cc3)cc2C(=O)N(C)CC(=O)Nc2cccc(F)c2)c1	-	47	0	0
C(=N\Nc1nc2ccccc2[nH]1)/C1CCCCC1	-	0	0	46
C[C@H]1c2cccc(O)c2C(O)=C2C(=O)C3(O)C(O)=C(C(N)=O)C(=O)[C@@H](N(C)C)[C@@H]3[C@@H](O)[C@@H]21 (some centres not stated)	0	0	0	0
C[C@H]1CN([C@@H](C)CO)C(=O)Cc2cc(NC(=O)Nc3ccc(F)cc3)ccc2O[C@H]1CN(C)C(=O)Nc1ccccc1	-	-	-	0
Cc1ccc(F)cc1NC(=O)CCc1c(C)nn(-c2ccc(N3CCCCC3)nn2)c1C	0	0	0	0
O=C(C[C@H]1C=C[C@@H](NC(=O)CN2CCOCC2)[C@H](CO)O1)NC1CCCCC1	-	-	-	0
COC(=O)c1ccc2c(c1)C(=O)/C(=C/c1ccc(O)cc1)O2	0	0	0	0
CCOc1ccccc1NC(=O)C1CCCN1S(=O)(=O)c1ccccc1C(F)(F)F (configuration not stated)	-	42.1	0	0
N#CCc1nn(-c2ccccc2)c2ncnc(N)c12	-	103.3	0	0
Cn1c(NCc2cccnc2)nc2c1c(=O)n(Cc1ccccc1F)c(=O)n2C	0	+	0	0
COc1ccc(Oc2ncccc2NC(=O)c2cccc(C)c2C)cc1	-	0	0	0
O=C(CSc1ccccn1)N/N=C/c1cc([N+](=O)[O-])ccc1O	0	0	0	76
Cc1ccc(C(=O)N/C(=C\c2ccc(-c3ccccc3[N+](=O)[O-])o2)C(=O)NCCN(C)C)cc1	0	-	0	22
SMILES	DYRK1A inh	CAL PDZ FP-1	CAL PDZ FP-2	ARNT-TACC3 inh
O=C(N/N=C/c1cccc2cccnc12)c1ccccc1O	0	0	0	72.3
Cc1c(C(=O)Nc2nccs2)sc2nc(-c3cccs3)cc(C(F)(F)F)c12	0	-	0	-
C[C@H]1CN([C@@H](C)CO)C(=O)Cc2cc(NC(=O)C3CC3)ccc2O[C@@H]1CN(C)CC1CCCCC1	-	-	-	0
CCN(C[C@H]1[C@H](c2ccc(C3=CCCC3)cc2)[C@H](CO)N1C(C)=O)C(C)=O	-	-	-	0
C[C@H](CO)N1C[C@H](C)[C@@H](CN(C)C(=O)Nc2ccc(F)cc2)OCCCC[C@H](C)Oc2ccc(NC(=O)Nc3ccccc3)cc2C1=O	-	-	-	0
C[C@@H]1CN([C@@H](C)CO)C(=O)c2cc(NC(=O)Nc3ccccc3)ccc2O[C@@H](C)CCCCO[C@@H]1CN(C)S(=O)(=O)c1ccc(F)cc1	-	-	-	0
Cc1ccc(Cl)cc1NC(=O)C[n+]1ccc(Cc2ccc([N+](=O)[O-])cc2)cc1	-	0	0	50.9
Cc1ccc(S(=O)(=O)N(C)C[C@@H]2Oc3ccc(NC(=O)Cn4cnnn4)cc3C(=O)N([C@@H](C)CO)C[C@H]2C)cc1	0	0	0	+!
CC(C)NC(=O)N(C)C[C@@H]1OCCCC[C@@H](C)Oc2ccc(NC(=O)Nc3cccc4ccccc34)cc2C(=O)N([C@@H](C)CO)C[C@@H]1C	-	-	-	0
O=Cc1ccc(-n2cccn2)cc1	0	0	0	0
COC(=O)c1sc(-c2ccc(Cl)cc2)cc1NC(=O)COCC(=O)O	-	47.9	0	0
Cc1cccc(NC(=O)Nc2ccc(Cl)cc2)n1	0	40	0	0
CN1CCN(C(=O)c2cc3nc(-c4ccc(F)cc4)cc(C(F)(F)F)n3n2)CC1	0	0	0	0
CCN(Cc1cnn(C)c1)C(=O)C1CCC(=O)N(CCc2ccc(OC)cc2)C1 (configuration not stated)	0	85.9	0	0
C[C@H](CO)N1C[C@H](C)[C@@H](CN(C)Cc2ccncc2)OCCCC[C@H](C)Oc2ccc(NC(=O)Nc3ccc(F)cc3)cc2C1=O	-	-	-	0
O=C(C[C@@H]1CC[C@@H]2[C@H](COC[C@H](O)CN2C(=O)c2cnccn2)O1)NCc1ccccc1	-	-	-	0
CN(NC(=O)c1ccccc1F)c1ccc([N+](=O)[O-])cn1	0	54.8	0	0
CCN(CC)S(=O)(=O)c1cc(OC)ccc1N=Nc1ccc(O)c2ncccc12	0	0	0	47.8
C[C@@H]1CN([C@H](C)CO)C(=O)c2cc(NC(=O)c3ccncc3)ccc2O[C@@H](C)CCCCO[C@H]1CN(C)C(=O)Nc1ccc2c(c1)OCO2	-	-	-	0
COc1ccccc1-c1cnc2c(c1)C(=O)N([C@@H](C)CO)C[C@H](C)[C@@H](CN(C)C(=O)c1cccnc1)O2	-	-	-	0
CCc1ccc(S(=O)(=O)/N=C2\C=C(Nc3ccc(C(=O)O)cc3)C(=O)c3ccccc32)cc1	0	0	0	74
Cc1ccc(NC(=O)CSc2ccc(-c3cccnc3)nn2)cc1Cl	0	0	0	0
C=C(C)C(=O)Nc1cccnc1Oc1ccc(F)cc1	0	112	0	0
CCCC#Cc1ccc2c(c1)O[C@@H](CN(C)Cc1cccnc1)[C@H](C)CN([C@@H](C)CO)S2(=O)=O	-	-	-	0
CCOc1ccc(C(C(=O)NCC2CCCO2)N(Cc2ccccc2)C(=O)c2snc(C(N)=O)c2N)cc1 (configuration not stated)	0	88	0	0
SMILES	DYRK1A inh	CAL PDZ FP-1	CAL PDZ FP-2	ARNT-TACC3 inh
CNC[C@H]1OCCCC[C@H](C)Oc2ccc(NC(=O)NC3CCCCC3)cc2C(=O)N([C@@H](C)CO)C[C@@H]1C	-	-	-	0
CCCN1CCCc2cc(CN)ccc21	-	0	0	32
O=C(O)c1cc2ccccc2c(N=Nc2cccnc2)c1O	73	0	0	0
C(=N\NC(=Nc1ccccc1)c1ccccn1)/c1ccccn1	0	0	0	86.7
CO[C@@H]1CN(C)C(=O)c2ccc(NC(=O)NC(C)C)cc2OC[C@H](C)N(CC2CC2)C[C@H]1C	-	-	-	0
CN1C(=O)c2cc(NC(=O)Nc3ccccc3F)ccc2OC[C@@H]2O[C@@H](CC(=O)O)CC[C@@H]21	-	-	-	0
O=[N+]([O-])c1cccc(CP(=O)(c2ccccc2)c2ccccc2)c1	0	60	0	-
CCN1CCN(C(=O)c2cc(=O)c3cc(C)ccc3o2)CC1	0	44	0	-
Cc1cc(F)ccc1NC(=O)CCc1c(C)nn(-c2ccc(N3CCCCC3)nn2)c1C	0	80	0	0
COCC(=O)N1C[C@H](C)[C@@H](OC)CN(C)C(=O)c2cc(NC(=O)c3cc(C)on3)ccc2OC[C@@H]1C	-	-	-	0

Source: PubChem BioAssay
